In ChEMBL document CHEMBL1135746, “Structure-activity relationships of the antimalarial agent artemisinin. 7. Direct modification of (+)-artemisinin and in vivo antimalarial screening of new, potential preclinical antimalarial candidates” (J Med Chem, 2002):
Converted amounts (≈) assume the structure as drawn. The source made the active and inactive calls. No cut-off for these calls is given here.

Experiments:
Plasmodium berghei [1] = test: Antimalarial activity in Plasmodium berghei infected mice (Mus musculus) at 8 mg/kg/day peroral dose; type: functional; conditions: route oral
Method in brief: (§1)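 CD-1 mice (16-18 g), quarantined 2 weeks, then infected with P. berghei (Thompson test). Treatment was given on days 3-5 postinfection. Subcutaneous dosing was a single injection; oral dosing was by gavage of a peanut-oil suspension. Groups of 5 mice were used. Survival was scored out of 5 and parasitemia was followed up to 60 days postinfection.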

Plasmodium berghei [2] = test: Antimalarial activity in Plasmodium berghei infected mice (Mus musculus) at 32 mg/kg/day peroral dose; type: functional; conditions: route oral; method in brief: as §1
Plasmodium berghei [3] = test: Antimalarial activity in Plasmodium berghei infected mice (Mus musculus) at 128 mg/kg/day peroral dose; type: functional; conditions: route oral; method in brief: as §1
Plasmodium berghei [4] = test: Antimalarial activity in Plasmodium berghei infected mice (Mus musculus) at 8 mg/kg/day subcutaneous dose; type: functional; method in brief: as §1
Plasmodium berghei [5] = test: Antimalarial activity in Plasmodium berghei infected mice (Mus musculus) at 32 mg/kg/day subcutaneous dose; type: functional; method in brief: as §1
Plasmodium berghei [6] = test: Antimalarial activity in Plasmodium berghei infected mice (Mus musculus) after 128 mg/kg/day subcutaneous dose; type: functional; method in brief: as §1
Plasmodium falciparum [7] = test: Inhibitory activity against Plasmodium falciparum D6; type: functional, organism-based
Method in brief: (§2)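 Parasitized human red blood cells were used in short-term microtitre cultures. Compounds were dissolved in DMSO and diluted 400-fold in culture medium with plasma, giving a starting concentration of at least 12 500 ng/mL. Activity was measured as inhibition of parasite uptake of a radiolabelled nucleic acid precursor.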

Plasmodium falciparum [8] = test: Inhibitory activity against Plasmodium falciparum W2; type: functional, organism-based; method in brief: as §2
Plasmodium yoelii [9] = test: Percent suppression of Plasmodium […] NS infection in mice (Mus musculus) malaria model after 10 mg/kg peroral dose; type: functional; conditions: route oral
Plasmodium berghei [10] = test: Effective dose against Plasmodium berghei N in mice (Mus musculus) malaria model after peroral administration; type: functional; conditions: po
Plasmodium berghei [11] = test: Percent suppression of Plasmodium berghei N infection in mice (Mus musculus) malaria model after peroral dose; type: functional
Plasmodium yoelii [12] = test: Effective dose against Plasmodium yoelii NS after 10 mg/kg peroral dose in mice (Mus musculus) malaria model; Not active; type: functional, organism-based; design: dose 10 mg/kg
Plasmodium yoelii [13] = test: Effective oral dose ED90 in DMSO against Plasmodium yoelii sspNS; type: functional
Plasmodium berghei [14] = test: Effective dose ED90 against Plasmodium berghei N in mice (Mus musculus) malaria model after peroral administration; type: functional; conditions: po
Plasmodium yoelii [15] = test: Effective oral dose ED90 in SSV against Plasmodium yoelii sspNS; type: functional
Plasmodium falciparum [16] = test: Inhibitory activity against Plasmodium falciparum K1; type: functional, organism-based
Plasmodium berghei [17] = test: Effective dose ED50 against Plasmodium berghei N in mice (Mus musculus) malaria model after subcutaneous administration; type: functional; conditions: for ED50: Plasmodium berghei, sc, read-out: ED50
Plasmodium yoelii [18] = test: Effective oral dose ED50 in DMSO against Plasmodium yoelii sspNS; type: functional
Plasmodium yoelii [19] = test: Effective dose ED50 against Plasmodium yoelii sspNS in presence of SSV; type: functional
Plasmodium berghei [20] = test: (§3) Effective dose ED90 against Plasmodium berghei N in mice (Mus musculus) malaria model after subcutaneous administration; type: functional; conditions: Plasmodium berghei, sc; read-out: ED90
Plasmodium berghei [21] = test: Effective dose ED50 against Plasmodium berghei N in mice (Mus musculus) malaria model after peroral administration; type: functional; conditions: Plasmodium berghei, po; read-out: ED50
Plasmodium yoelii [22] = test: Effective subcutaneous dose ED90 against Plasmodium yoelii sspNS; type: functional
Plasmodium berghei [23] = test: Antimalarial activity against Plasmodium berghei infected mice (Mus musculus) at 32 mg/kg/day subcutaneous dose; type: functional; method in brief: as §1
Plasmodium falciparum [24] = test: Inhibitory activity against Plasmodium falciparum NF54; type: functional, organism-based
Plasmodium berghei [25] = test: Effective dose ED90 against Plasmodium berghei N in mice (Mus musculus) malaria model after oral administration; type: functional
Plasmodium yoelii [26] = test: Effective subcutaneous dose ED90 against Plasmodium yoelii NS; type: functional
Plasmodium yoelii [27] = test: Effective subcutaneous dose ED50 against Plasmodium yoelii sspNS; type: functional; conditions: sc
Plasmodium berghei [28] = test: Effective dose ED90 against Plasmodium berghei N in mice (Mus musculus) malaria model after subcutaneous dose; conditions: sc
Plasmodium berghei [29] = test: as §3; type: functional; conditions: sc
Method in brief: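 Peters' 4-day test: two batches of five male random-bred Swiss albino mice (18-22 g) were inoculated i.v. with 2 × 10⁶ P. berghei N-parasitized RBC. Drug was given once daily for four consecutive days. Compounds were dissolved in DMSO, then diluted in water for subcutaneous or oral dosing. Parasitemia was read the day after the last treatment.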

Row | SMILES | Activity (Plasmodium berghei [1]) | Activity (Plasmodium berghei [2]) | Activity (Plasmodium berghei [3]) | Activity (Plasmodium berghei [4]) | Activity (Plasmodium berghei [5]) | Activity (Plasmodium berghei [6]) | IC50 (Plasmodium falciparum [7]) | IC50 (Plasmodium falciparum [8]) | ED50 (Plasmodium berghei [17]) | ED90 (Plasmodium berghei [20]) | further results
1 | C[C@@H]1CC[C@H]2[C@@H](CCCc3ccc(Cl)c(Cl)c3)CO[C@@H]3OC4(C)CC[C@@H]1[C@]32OO4 (single isomer, unassigned) | 0 | 5 | 5 | 0 | 5 | 5 | – | – | – | – | –
2 | COc1ccc(CCC[C@H]2CO[C@@H]3OC4(C)CC[C@H]5[C@H](C)CC[C@@H]2[C@@]35OO4)cc1 (single isomer, unassigned) | 0 | 5 | 5 | 0 | 5 | 5 | – | – | – | – | –
3 | C[C@@H]1CC[C@H]2[C@@H](CCCC(F)(F)F)CO[C@@H]3OC4(C)CC[C@@H]1[C@]32OO4 (single isomer, unassigned) | – | – | – | – | – | – | 12.5 ng/mL (≈ 0.0342 µM) | 8.87 ng/mL (≈ 0.0243 µM) | – | – | Activity (Plasmodium yoelii [9]): 0.3%; ED50 (Plasmodium berghei [10]): > 10 mg/kg; ED90 (Plasmodium berghei [10]): > 10 mg/kg; Activity (Plasmodium berghei [11]): 6.5%; NA (Plasmodium yoelii [12]): inactive
4 | C[C@@H]1CC[C@H]2[C@@H](CCCc3cc(C(F)(F)F)cc(C(F)(F)F)c3)CO[C@@H]3OC4(C)CC[C@@H]1[C@]32OO4 (single isomer, unassigned) | – | – | – | – | – | – | 0.78 ng/mL (≈ 0.00153 µM) | 7.11 ng/mL (≈ 0.014 µM) | 0.9 mg/kg | 1.7 mg/kg | ED90 (Plasmodium yoelii [13]): 3.6 mg/kg; ED90 (Plasmodium berghei [14]): 5 mg/kg; ED90 (Plasmodium yoelii [15]): 12 mg/kg; IC50 (Plasmodium falciparum [16]): 4.06 ng/mL (≈ 0.00798 µM); ED50 (Plasmodium yoelii [18]): 1.5 mg/kg; ED50 (Plasmodium yoelii [19]): 4.2 mg/kg; ED50 (Plasmodium berghei [21]): 2.6 mg/kg
5 | C[C@@H]1CC[C@H]2[C@@H](CCCc3ccc(Cl)cc3)CO[C@@H]3OC4(C)CC[C@@H]1[C@]32OO4 (single isomer, unassigned) | – | – | 5 | – | 5 | 5 | 1.9 ng/mL (≈ 0.00467 µM) | 2.6 ng/mL (≈ 0.00639 µM) | – | – | ED90 (Plasmodium yoelii [22]): 1; Survival dose (Plasmodium berghei [23]): 5
6 | CCCC[C@H]1CO[C@@H]2O[C@]3(C)CC[C@H]4[C@H](C)CC[C@@H]1[C@@]24OO3 | 0 | 2 | – | 5 | 5 | 5 | – | – | – | – | –
7 | C=C[C@H]1CN2CC[C@H]1C[C@H]2[C@H](O)c1ccnc2ccc(OC)cc12 [QUININE] | – | – | – | – | – | – | 160 ng/mL (≈ 0.492 µM) | 150 ng/mL (≈ 0.462 µM) | 83 mg/kg | 1050 mg/kg | ED90 (Plasmodium berghei [14]): 118 mg/kg; IC50 (Plasmodium falciparum [24]): 9.08 ng/mL (≈ 0.028 µM); ED50 (Plasmodium berghei [21]): 71 mg/kg
8 | C[C@@H]1CC[C@H]2[C@@H](CCCc3ccccc3)CO[C@@H]3OC4(C)CC[C@@H]1[C@]32OO4 (single isomer, unassigned) | 0 | 4 | 5 | 0 | 5 | 5 | 0.9 ng/mL (≈ 0.00242 µM) | – | – | – | ED90 (Plasmodium berghei [17]): 1; ED90 (Plasmodium berghei [25]): 3.4; ED90 (Plasmodium yoelii [26]): 0.9
9 | CCN(CC)CCCC(C)Nc1ccnc2cc(Cl)ccc12 (stereo not given) [CHLOROQUINE] | – | – | – | – | – | – | – | – | 1.5 mg/kg | 3 mg/kg | ED50 (Plasmodium yoelii [27]): 1.6 mg/kg; ED90 (Plasmodium berghei [28]): 1.8 mg/kg; ED90 (Plasmodium yoelii [22]; Plasmodium yoelii, sc, read-out: ED90): 28 mg/kg; ED90 (Plasmodium berghei [29]): 3.4 mg/kg
